Laboratory results: ChEMBL document CHEMBL1151848, “Aryl nucleoside H-phosphonates. Part 16: synthesis and anti-HIV-1 activity of di-aryl nucleoside phosphotriesters” (Bioorg Med Chem, 2009)

assay: Chemical stability in RPMI-1640 culture medium at 2 uM up to 6 days by HPLC analysis; type: physicochemical; conditions: 144 h

| SMILES | Stability |
| --- | --- |
| Cc1cn([C@H]2C[C@H](N=[N+]=[N-])[C@@H](COP(=O)(O)Oc3ccc(C#N)cc3)O2)c(=O)[nH]c1=O | Stable |
| Cc1cn([C@H]2C[C@H](N=[N+]=[N-])[C@@H](COP(=O)(O)Oc3cccnc3)O2)c(=O)[nH]c1=O | Stable |
| Cc1cn([C@H]2C[C@H](N=[N+]=[N-])[C@@H](COP(=O)(O)Oc3ccc(Br)cc3)O2)c(=O)[nH]c1=O | Stable |
| Cc1cn([C@H]2C[C@H](N=[N+]=[N-])[C@@H](COP(=O)(O)Oc3ccc(Cl)cc3Cl)O2)c(=O)[nH]c1=O | Stable |
| Cc1cn([C@H]2C[C@H](N=[N+]=[N-])[C@@H](COP(=O)(O)Oc3ccc(Cl)cc3)O2)c(=O)[nH]c1=O | Stable |

assay: Chemical stability assessed as enzymatic hydrolysis half life in RPMI-1640 culture medium containing heat non-inactivated fetal bovine serum by HPLC analysis; type: physicochemical; conditions: cattle
Method in brief: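 Enzymatic hydrolysis by phosphoesterases was followed in RPMI-1640 containing heat non-inactivated FBS (RPMI/FBS 9:1, v/v).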

| SMILES | half-life |
| --- | --- |
| Cc1cn([C@H]2C[C@H](N=[N+]=[N-])[C@@H](COP(=O)(O)Oc3ccc(C#N)cc3)O2)c(=O)[nH]c1=O | 7.08 h |
| Cc1cn([C@H]2C[C@H](N=[N+]=[N-])[C@@H](COP(=O)(O)Oc3cccnc3)O2)c(=O)[nH]c1=O | 3.88 h |
| Cc1cn([C@H]2C[C@H](N=[N+]=[N-])[C@@H](COP(=O)(O)Oc3ccc(Br)cc3)O2)c(=O)[nH]c1=O | 7.97 h |
| Cc1cn([C@H]2C[C@H](N=[N+]=[N-])[C@@H](COP(=O)(O)Oc3ccc(Cl)cc3Cl)O2)c(=O)[nH]c1=O | 3.03 h |
| Cc1cn([C@H]2C[C@H](N=[N+]=[N-])[C@@H](COP(=O)(O)Oc3ccc(Cl)cc3)O2)c(=O)[nH]c1=O | 5.5 h |
